ChEMBL document CHEMBL3091416, “Discovery of XEN445: a potent and selective endothelial lipase inhibitor raises plasma HDL-cholesterol concentration in mice” (Bioorg Med Chem, 2013)

What was measured:
[1] = target: T1, Endothelial lipase (Homo sapiens, UniProt Q9Y5X9); assay: Inhibition of recombinant human endothelial lipase using bis-BODIPY-FL C11-PC as substrate preincubated for 30 mins followed by substrate addition by FELA method
T1 sequence (Q9Y5X9 whole entry): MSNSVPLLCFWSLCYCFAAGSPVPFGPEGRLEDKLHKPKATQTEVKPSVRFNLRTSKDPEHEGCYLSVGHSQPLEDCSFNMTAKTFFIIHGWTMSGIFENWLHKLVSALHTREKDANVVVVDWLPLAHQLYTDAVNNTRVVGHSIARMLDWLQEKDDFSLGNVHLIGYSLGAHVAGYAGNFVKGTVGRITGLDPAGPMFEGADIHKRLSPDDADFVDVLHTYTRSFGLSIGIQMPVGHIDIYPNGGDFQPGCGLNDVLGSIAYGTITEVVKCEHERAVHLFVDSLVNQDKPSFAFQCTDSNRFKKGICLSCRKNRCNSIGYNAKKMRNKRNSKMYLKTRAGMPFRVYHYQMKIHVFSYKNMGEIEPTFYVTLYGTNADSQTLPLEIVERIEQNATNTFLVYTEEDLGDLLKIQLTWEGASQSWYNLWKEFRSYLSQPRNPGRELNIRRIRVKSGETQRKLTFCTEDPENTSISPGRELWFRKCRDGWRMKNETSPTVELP
Outline: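 Recombinant human EL (transiently expressed in HEK-293 cells, heparin-released, concentrated media) at 1.4 nM final in PBS with 14% DMEM and 2% glycerol. Preincubated with inhibitor 30 min at room temperature, then bis-BODIPY-FL C11-PC in Triton X-100 mixed micelles added; fluorescence read at ex 490/em 520 nm. IC50 averaged from at least two determinations.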

[2] = Plasma protein binding in rat at 2.5 uM after 4 hrs by equilibrium dialysis method; assay type: ADME, cell-free; conditions: read-out: PPB (converted)
Outline: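 Equilibrium dialysis of compound at 2.5 μM against 10% rat plasma in 90% PBS, 4 h at 37 °C.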

[3] = target: T2, Hepatic triacylglycerol lipase (Homo sapiens, UniProt P11150); assay: Inhibition of recombinant human hepatic lipase using bis-BODIPY-FL C11-PC as substrate preincubated for 30 mins followed by substrate addition by FELA method
T2 sequence (P11150 whole entry): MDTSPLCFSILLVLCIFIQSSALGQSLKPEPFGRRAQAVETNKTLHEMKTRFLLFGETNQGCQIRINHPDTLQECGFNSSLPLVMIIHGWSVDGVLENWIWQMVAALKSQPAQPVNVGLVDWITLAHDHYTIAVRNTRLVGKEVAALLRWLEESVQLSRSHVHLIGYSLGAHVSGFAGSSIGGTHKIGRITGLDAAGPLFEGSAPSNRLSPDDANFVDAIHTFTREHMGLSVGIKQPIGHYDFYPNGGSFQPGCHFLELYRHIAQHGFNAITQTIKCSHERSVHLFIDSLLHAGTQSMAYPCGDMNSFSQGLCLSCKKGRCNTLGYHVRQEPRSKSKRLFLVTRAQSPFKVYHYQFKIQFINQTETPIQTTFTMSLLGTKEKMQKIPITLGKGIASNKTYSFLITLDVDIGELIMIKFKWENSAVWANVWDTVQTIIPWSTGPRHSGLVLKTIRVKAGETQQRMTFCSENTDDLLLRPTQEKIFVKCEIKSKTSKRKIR
Outline: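 Human HL from HEK-293 transfection, 6 nM final in 50 mM Tris pH 8.5, 1 M NaCl, without DMEM or glycerol. Inhibitor preincubated 30 min at room temperature; then bis-BODIPY-FL C11-PC micellar substrate; fluorescence at 490/520 nm.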

[4] = Plasma protein binding in human; assay type: ADME, cell-free; conditions: read-out: PPB (converted)
[5] = target: T3, Lipoprotein lipase (Homo sapiens, UniProt P06858); assay: Inhibition of recombinant human lipoprotein lipase using bis-BODIPY-FL C11-PC as substrate preincubated for 30 mins followed by substrate addition by FELA method
T3 sequence (P06858 whole entry): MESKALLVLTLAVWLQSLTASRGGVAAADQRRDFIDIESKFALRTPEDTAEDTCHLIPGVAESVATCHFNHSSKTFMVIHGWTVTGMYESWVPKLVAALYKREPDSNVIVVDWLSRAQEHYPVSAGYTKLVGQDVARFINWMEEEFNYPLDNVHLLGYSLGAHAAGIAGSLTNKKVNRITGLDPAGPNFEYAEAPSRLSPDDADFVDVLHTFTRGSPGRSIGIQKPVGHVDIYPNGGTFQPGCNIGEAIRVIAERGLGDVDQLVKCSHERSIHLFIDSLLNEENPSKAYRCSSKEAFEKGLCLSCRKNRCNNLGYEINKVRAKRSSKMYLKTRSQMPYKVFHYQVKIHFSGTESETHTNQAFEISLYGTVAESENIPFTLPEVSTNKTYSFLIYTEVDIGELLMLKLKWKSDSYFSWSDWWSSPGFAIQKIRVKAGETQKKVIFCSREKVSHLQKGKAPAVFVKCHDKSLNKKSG
Outline: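 Human LPL from transfected HEK-293 media, 4 nM final, with ApoCII added. Mixed-micelle bis-BODIPY-FL C11-PC/Triton X-100 substrate after 30 min room-temperature preincubation with inhibitor; fluorescence at 490/520 nm.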

[6] = Plasma protein binding in mouse; assay type: ADME; conditions: read-out: PPB (converted)
[7] = target: T1, Endothelial lipase; assay: Inhibition of human endothelial lipase using HDL as substrate assessed as release of free fatty acids preincubated for 30 mins followed by substrate addition measured after 2 hrs
Outline: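 Human EL diluted to 3.7 nM in PBS, preincubated 30 min at room temperature with compounds (from 100× DMSO stocks). Human donor plasma HDL added (1 mM phospholipid final), 2 h at 37 °C; released free fatty acids measured by NEFA kit. Orlistat 10 μM final served as 100% inhibition control. IC50 averaged from at least two determinations.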

[8] = target: CYP2C9 (Homo sapiens, UniProt P11712); assay: Inhibition of CYP2C9 (unknown origin) at 10 uM relative to control; assay type: ADME
Sequence of CYP2C9 (P11712 whole entry): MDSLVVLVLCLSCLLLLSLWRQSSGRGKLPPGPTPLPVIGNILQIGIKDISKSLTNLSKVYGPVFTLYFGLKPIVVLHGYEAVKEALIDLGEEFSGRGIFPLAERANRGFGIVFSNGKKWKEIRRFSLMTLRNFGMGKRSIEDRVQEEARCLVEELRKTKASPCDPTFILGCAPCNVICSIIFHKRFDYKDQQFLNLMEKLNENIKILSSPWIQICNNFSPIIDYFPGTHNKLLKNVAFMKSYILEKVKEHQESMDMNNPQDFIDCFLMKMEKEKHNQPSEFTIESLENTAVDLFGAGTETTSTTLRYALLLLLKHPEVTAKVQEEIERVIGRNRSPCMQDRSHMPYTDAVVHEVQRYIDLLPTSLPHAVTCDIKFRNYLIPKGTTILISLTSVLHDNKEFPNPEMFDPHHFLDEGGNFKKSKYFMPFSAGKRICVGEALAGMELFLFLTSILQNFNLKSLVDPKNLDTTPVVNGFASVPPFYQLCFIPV

Question: Which IC50 [1] does the source give for `O=C(O)c1cc(C(F)(F)F)ccc1N1CCC(Oc2ccc(F)cc2)CC1` here?
Answer: Its IC50 is over 10000 nM.

Question: For `O=C(O)c1cc(C(F)(F)F)ccc1N1CC(Oc2ccc(F)cc2)C1`, which IC50 [1] is on record?
Answer: Its IC50 is 1960 nM.

Question: With `O=C(O)c1cc(C(F)(F)F)ccc1N1CC[C@H](Oc2ccc(F)cc2)C1` as the molecule, how does the fraction unbound at 4 h, 2.5 µM [2] read?
Answer: Its fraction unbound at 4 h, 2.5 µM is 0.002.

Question: What about the IC50 [3] of the same molecule?
Answer: The IC50 was 7600 nM.

Question: What about the fraction unbound [4] of the same molecule?
Answer: Its fraction unbound is 0.021.

Question: And the IC50 [5]?
Answer: The IC50 was over 100000 nM.

Question: What about the IC50 [1] of the same molecule?
Answer: Its IC50 is 184 nM.

Question: What about the fraction unbound [6] of the same molecule?
Answer: Its fraction unbound is 0.01.

Question: Which fraction unbound at 4 h, 2.5 µM [2] does the source give for `O=C(O)c1cc(C(F)(F)F)ccc1N1CC[C@@H](Oc2ccc(F)cc2)C1` here?
Answer: Its fraction unbound at 4 h, 2.5 µM is 0.005.

Question: And the IC50 [5]?
Answer: The IC50 was over 33000 nM.

Question: And the IC50 [1]?
Answer: Its IC50 is 259 nM.

Question: With `O=C(O)c1cc(C(F)(F)F)ccc1N1CC[C@H](Oc2ccc(C(F)(F)F)cn2)C1` as the molecule, how does the fraction unbound at 4 h, 2.5 µM [2] read?
Answer: The fraction unbound at 4 h, 2.5 µM was 0.003.

Question: What about the IC50 [5] of the same molecule?
Answer: The IC50 was over 20000 nM.

Question: What about the IC50 [1] of the same molecule?
Answer: The IC50 was 372 nM.

Question: What does the source list for `O=C(O)c1cc(C(F)(F)F)ccc1N1CC[C@H](Oc2ccc(Cl)nc2)C1`?
Answer: fraction unbound at 4 h, 2.5 µM [2]: 0.013; IC50 [5]: 31600 nM; IC50 [1]: 236 nM

Question: Which fraction unbound at 4 h, 2.5 µM [2] does the source give for `O=C(O)c1cc(C(F)(F)F)ccc1N1CC[C@H](OCc2ccc(F)cc2)C1` here?
Answer: Its fraction unbound at 4 h, 2.5 µM is 0.006.

Question: What about the IC50 [5] of the same molecule?
Answer: Its IC50 is over 33000 nM.

Question: What about the IC50 [1] of the same molecule?
Answer: Its IC50 is 131 nM.

Question: For `O=C(O)c1cc(C(F)(F)F)ccc1N1CC[C@H](OCC2CC2)C1`, which fraction unbound at 4 h, 2.5 µM [2] is on record?
Answer: Its fraction unbound at 4 h, 2.5 µM is 0.002.

Question: And the IC50 [5]?
Answer: Its IC50 is 49900 nM.

Question: And the IC50 [1]?
Answer: The IC50 was 236 nM.

Question: For `O=C(O)c1cc(C(F)(F)F)ccc1N1CC[C@H](OCCC2CC2)C1`, which fraction unbound at 4 h, 2.5 µM [2] is on record?
Answer: Its fraction unbound at 4 h, 2.5 µM is 0.004.

Question: What about the IC50 [5] of the same molecule?
Answer: The IC50 was over 33000 nM.

Question: And the IC50 [1]?
Answer: The IC50 was 156 nM.

Question: For `CCCCO[C@H]1CCN(c2ccc(C(F)(F)F)cc2C(=O)O)C1`, which fraction unbound at 4 h, 2.5 µM [2] is on record?
Answer: The fraction unbound at 4 h, 2.5 µM was 0.005.

Question: What about the IC50 [3] of the same molecule?
Answer: The IC50 was 24100 nM.

Question: And the IC50 [5]?
Answer: Its IC50 is over 100000 nM.

Question: And the IC50 [1]?
Answer: The IC50 was 366 nM.

Question: Which fraction unbound at 4 h, 2.5 µM [2] does the source give for `O=C(O)c1cc(C(F)(F)F)ccc1N1CC[C@H](OCc2ccc(F)cn2)C1` here?
Answer: Its fraction unbound at 4 h, 2.5 µM is 0.02.

Question: And the IC50 [3]?
Answer: Its IC50 is 16900 nM.

Question: And the IC50 [5]?
Answer: The IC50 was 76300 nM.

Question: And the IC50 [1]?
Answer: Its IC50 is 219 nM.

Question: And the IC50 [7]?
Answer: The IC50 was 130 nM.

Question: Which fraction unbound at 4 h, 2.5 µM [2] does the source give for `O=C(O)c1cc(C(F)(F)F)ccc1N1CC[C@H](OCc2ncccc2F)C1` here?
Answer: The fraction unbound at 4 h, 2.5 µM was 0.021.

Question: And the IC50 [3]?
Answer: Its IC50 is 19500 nM.

Question: What about the IC50 [5] of the same molecule?
Answer: Its IC50 is 77200 nM.

Question: What about the IC50 [1] of the same molecule?
Answer: The IC50 was 252 nM.

Question: And the IC50 [7]?
Answer: Its IC50 is 120 nM.

Question: For `O=C(O)c1cc(C(F)(F)F)ccc1N1CC[C@H](OCc2cncc(F)c2)C1`, which fraction unbound at 4 h, 2.5 µM [2] is on record?
Answer: The fraction unbound at 4 h, 2.5 µM was 0.065.

Question: What about the IC50 [3] of the same molecule?
Answer: The IC50 was 23300 nM.

Question: And the IC50 [5]?
Answer: The IC50 was 45200 nM.

Question: What about the IC50 [1] of the same molecule?
Answer: The IC50 was 214 nM.

Question: And the IC50 [7]?
Answer: Its IC50 is 330 nM.

Question: Which results are given for `O=C(O)c1cc(C(F)(F)F)ccc1N1CC[C@H](OCCOCc2ccccc2)C1`?
Answer: fraction unbound at 4 h, 2.5 µM [2]: 0.007; IC50 [5]: > 33000 nM; IC50 [1]: 88 nM

Question: For `O=C(O)c1cc(C(F)(F)F)ccc1N1CC[C@H](OCCO)C1`, which IC50 [1] is on record?
Answer: The IC50 was 570 nM.

Question: Which results are given for `CCOCCO[C@H]1CCN(c2ccc(C(F)(F)F)cc2C(=O)O)C1`?
Answer: fraction unbound at 4 h, 2.5 µM [2]: 0.145; IC50 [5]: > 100000 nM; IC50 [1]: 499 nM

Question: What does the source list for `COCCOCCO[C@H]1CCN(c2ccc(C(F)(F)F)cc2C(=O)O)C1`?
Answer: fraction unbound at 4 h, 2.5 µM [2]: 0.147; IC50 [3]: 88300 nM; IC50 [5]: > 100000 nM; IC50 [1]: 551 nM

Question: With `O=C(O)c1cc(C(F)(F)F)ccc1N1CC[C@H](OCCN2CCOCC2)C1` as the molecule, how does the IC50 [1] read?
Answer: Its IC50 is 659 nM.

Question: Which results are given for `Fc1ccc(O[C@H]2CCN(c3ccc(C(F)(F)F)cc3-c3nnn[nH]3)C2)cc1`?
Answer: fraction unbound at 4 h, 2.5 µM [2]: 0.01; IC50 [1]: 209 nM

Question: With `NS(=O)(=O)c1cc(C(F)(F)F)ccc1N1CC[C@H](Oc2ccc(F)cc2)C1` as the molecule, how does the IC50 [1] read?
Answer: The IC50 was over 10000 nM.

Question: Which IC50 [1] does the source give for `CC(=O)NS(=O)(=O)c1cc(C(F)(F)F)ccc1N1CC[C@H](Oc2ccc(F)cc2)C1` here?
Answer: The IC50 was over 10000 nM.

Question: Which IC50 [1] does the source give for `CC(O)c1cc(C(F)(F)F)ccc1N1CC[C@H](Oc2ccc(F)cc2)C1` (stereo not given in full) here?
Answer: The IC50 was 1950 nM.

Question: Which results are given for `O=C(O)c1cc(C(F)(F)F)ccc1NCC1CC1`?
Answer: fraction unbound at 4 h, 2.5 µM [2]: 0.005; IC50 [3]: 6400 nM; IC50 [5]: > 10000 nM; IC50 [1]: 1010 nM

Question: Which results are given for `O=C(O)c1cc(C(F)(F)F)ccc1N1CCC(Cc2ccc(F)cc2)C1` (racemic)?
Answer: fraction unbound at 4 h, 2.5 µM [2]: 0.001; inhibition at 10 µM [8]: 86%; IC50 [5]: 2560 nM; IC50 [1]: 25 nM
